Test results from ChEMBL document CHEMBL1144735, “Design, synthesis, and evaluation of trifluoromethyl ketones as inhibitors of SARS-CoV 3CL protease” (Bioorg Med Chem, 2008).

What follows are molecules tested against Replicase polyprotein 1a (Severe acute respiratory syndrome-related coronavirus, UniProt P0C6U8) (assay: Inhibition of SARS-CoV 3CL protease).
Outline: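 Purified SARS-CoV 3CL protease (50 nM) with 6 μM fluorogenic substrate peptide in 20 mM Bis–Tris pH 7.0 at 25 °C. Initial velocities were read across inhibitor concentrations and fitted for IC50.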

| Compound | IC50 |
| --- | --- |
| CCCCCCCCC(=O)N[C@@H](CC(C)C)C(=O)NC(Cc1ccccc1)C(=O)C(F)(F)F (stereo partly drawn) | > 50 µM |
| C[C@H](NC(=O)[C@H](CCC(=O)OC(C)(C)C)NC(=O)OC(C)(C)C)C(=O)NCC(=O)C(F)(F)F | 40 µM |
| C[C@H](NC(=O)[C@@H](N)CCC(=O)O)C(=O)NCC(=O)C(F)(F)F | 50 µM |
| CC(C)C[C@H](NC(=O)[C@@H](NC(=O)[C@H](C)NC(=O)OCc1ccccc1)C(C)C)C(=O)N[C@@H](Cc1ccccc1)C(=O)C(F)(F)F (mixture of isomers) | 10 µM |
| CC(C)C[C@H](NC(=O)OC(C)(C)C)C(=O)NC(C)C(=O)C(F)(F)F (mixture of isomers) | 40 µM |
| CC(C)C[C@H](NC(=O)OCc1ccccc1)C(=O)NC(Cc1ccccc1)C(=O)C(F)(F)F (mixture of isomers) | 15 µM |
| CCCCCCCCCC(=O)N[C@@H](CC(C)C)C(=O)NC(Cc1ccccc1)C(=O)C(F)(F)F (mixture of isomers) | 50 µM |
| O=C(N[C@@H](Cc1ccccc1)C(=O)NC(Cc1ccccc1)C(=O)C(F)(F)F)OCc1ccccc1 (mixture of isomers) | 20 µM |
